The source made the active and inactive calls. The rule behind the calls is not given here.
How the values were obtained:
Ramos [1] = assay: Antitumor activity against human Ramos cells xenografted in BALB/c nude mouse assessed as tumor growth inhibition at 75 mg/kg, po qd on a 2 days on and 5 days off schedule for 15 days; assay type: functional; details: read-out: GI
DU-145 = assay: Antiproliferative activity against human DU145 cells after 48 hrs; assay type: functional, cell-based; details: DU-145, 48 h
[2] = Plasma protein binding in mouse at 1000 ng/ml after 4 hrs by equilibrium dialysis method; assay type: ADME, cell-free; details: read-out: PPB (converted)
Procedure, shortened: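 Equilibrium dialysis of plasma (mouse, dog, human) spiked to 1000 ng/mL against PBS, 4 h at 37 °C. Buffer side extracted in triplicate with MTBE, dried, reconstituted in methanol/water 60:40, measured by LC−MS/MS.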

Ramos [3] = assay: Antiproliferative activity against human Ramos cells after 48 hrs; assay type: functional, cell-based
[4] = Half life in mouse liver microsomes at 5 uM by LC-MS/MS analysis; assay type: ADME, Microsome
Procedure, shortened: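 5 μM with mouse, rat, dog or human liver microsomes (~0.87 mg/mL), 50 mM potassium phosphate pH 7.4, NADPH regeneration system, 37 °C.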

[5] = target: Cyclin-dependent kinase 2 (Homo sapiens) (UniProt P24941); assay: Inhibition of CDK2 in human HCT116 cells assessed as Rb phosphorylation at 40 nM after 24 hrs by Western blot analysis; assay type: cell-based; details: HCT-116
Procedure, shortened: (§1)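 HCT-116 cells (2 × 10^5 in McCoy's medium with 2 mM L-glutamine and 10% FBS) seeded 16−24 h before dosing. Each dish exposed to one compound concentration or DMSO for 24 h. Lysis in modified RIPA buffer; protein by Bradford. 30 μg lysate run on 10% SDS−PAGE, blotted to PVDF, probed for phospho-Rb and β-actin. ECL detection.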

[6] = Oral bioavailability in BALB/c mouse at 75 mg/kg by LC-MS/MS analysis; assay type: ADME, organism-based; details: in vivo
Procedure, shortened: (§2)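 Male BALB/c mice (~10−12 weeks, 17−22 g) gavaged with 75 mg/kg as a suspension in 0.5% methylcellulose/0.1% Tween 80. Serial blood by cardiac puncture over 0−24 h into K3EDTA, plasma stored at −70 °C, LC−MS/MS; parameters by noncompartmental analysis.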

[7] = target: T1, Receptor-type tyrosine-protein kinase FLT3 (Homo sapiens, UniProt P36888); assay: Inhibition of recombinant Flt3 using poly(Glu,Tyr) as substrate after 2 hrs by luminescence assay
T1 sequence (P36888 whole entry): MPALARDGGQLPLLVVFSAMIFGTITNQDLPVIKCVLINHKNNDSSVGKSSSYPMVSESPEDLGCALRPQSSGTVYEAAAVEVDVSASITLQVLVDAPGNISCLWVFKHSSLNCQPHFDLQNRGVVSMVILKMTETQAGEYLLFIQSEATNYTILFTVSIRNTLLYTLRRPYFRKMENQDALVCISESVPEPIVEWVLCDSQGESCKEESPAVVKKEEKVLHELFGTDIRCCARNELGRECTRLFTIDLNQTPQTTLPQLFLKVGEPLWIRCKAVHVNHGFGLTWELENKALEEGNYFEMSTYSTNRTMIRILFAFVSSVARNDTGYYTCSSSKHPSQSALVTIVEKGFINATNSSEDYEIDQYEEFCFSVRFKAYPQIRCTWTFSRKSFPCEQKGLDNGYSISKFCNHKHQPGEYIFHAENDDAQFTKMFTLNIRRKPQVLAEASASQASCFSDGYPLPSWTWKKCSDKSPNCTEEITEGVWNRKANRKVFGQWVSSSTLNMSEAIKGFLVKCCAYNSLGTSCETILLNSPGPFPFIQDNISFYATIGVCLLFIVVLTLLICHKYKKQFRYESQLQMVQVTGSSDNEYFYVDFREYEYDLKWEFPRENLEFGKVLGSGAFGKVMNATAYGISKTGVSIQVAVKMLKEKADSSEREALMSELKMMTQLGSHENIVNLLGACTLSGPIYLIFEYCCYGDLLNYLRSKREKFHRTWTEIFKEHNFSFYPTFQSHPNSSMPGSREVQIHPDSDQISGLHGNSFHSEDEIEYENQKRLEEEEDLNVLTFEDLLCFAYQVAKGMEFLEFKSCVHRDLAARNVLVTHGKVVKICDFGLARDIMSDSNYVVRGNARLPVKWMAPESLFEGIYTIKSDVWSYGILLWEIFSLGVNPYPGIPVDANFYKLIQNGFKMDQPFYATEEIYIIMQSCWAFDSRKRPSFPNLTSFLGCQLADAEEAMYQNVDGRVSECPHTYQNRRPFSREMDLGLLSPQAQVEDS

COLO 205 = assay: Antiproliferative activity against human COLO205 cells after 48 hrs; assay type: functional, cell-based; details: COLO 205, 48 h
Cytochrome P450 3A4 = Cytochrome P450 3A4 (Homo sapiens, UniProt P08684); assay: Inhibition of CYP3A4 in human liver microsomes using midazolam as substrate after 5 mins by LC-MS/MS analysis; assay type: ADME, Microsome
[8] = Clearance in BALB/c mouse at 5 mg/kg, iv by LC-MS/MS analysis; assay type: ADME, organism-based; parameters: dose 5 mg/kg, route intravenous; details: in vivo
[9] = Cmax in BALB/c mouse at 75 mg/kg, po by LC-MS/MS analysis; assay type: ADME, organism-based; parameters: dose 75 mg/kg, route oral; details: in vivo; procedure, shortened: as §2
[10] = Apparent permeability of the compound from basolateral to apical side in human Caco2 cells at 5 uM after 21 to 28 days by LC/MS analysis; assay type: ADME, cell-based; details: Caco-2
Procedure, shortened: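 5 μM in HBSS (DMSO <1%) dosed apical or basolateral on 21−28-day confluent Caco-2 monolayers, both sides pH 7.4. Sampled at 2 h, quantified by LC/MS with four-point calibration. Monolayer integrity checked by pre-experiment TEER (450−650 Ωcm2) and Lucifer yellow; efflux ratio = Papp B→A / Papp A→B.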

[11] = AUC (0 to infinity) in BALB/c mouse at 75 mg/kg, po by LC-MS/MS analysis; assay type: ADME, organism-based; parameters: time infinity, dose 75 mg/kg, route oral; details: plasma; procedure, shortened: as §2
Cytochrome P450 2C19 = Cytochrome P450 2C19 (Homo sapiens, UniProt P33261); assay: Inhibition of CYP2C19 in human liver microsomes using mephenytoin as substrate after 60 mins by LC-MS/MS analysis; assay type: ADME, Microsome
Procedure, shortened: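 Human liver microsomes (0.5 mg/mL for CYP2C19, 1 mg/mL for CYP2C9), NADPH 1 mM, test at 0.05−25 μM (DMSO 0.35% final), 37 °C; probes mephenytoin 25 μM (CYP2C19) and tolbutamide 120 μM (CYP2C9), 60 min each. IC50 from decrease in metabolite formation vs vehicle.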

[12] = target: Cyclin-dependent kinase 2 (Homo sapiens) (UniProt P24941); assay: Inhibition of CDK2 in human HCT116 cells assessed as Rb phosphorylation at 200 nM after 24 hrs by Western blot analysis; assay type: cell-based; details: HCT-116; procedure, shortened: as §1
[13] = AUC (0 to infinity) in BALB/c mouse at 5 mg/kg, iv by LC-MS/MS analysis; assay type: ADME, organism-based; parameters: time infinity, dose 5 mg/kg, route intravenous; details: plasma
[14] = Volume of distribution at steady state in BALB/c mouse at 5 mg/kg, iv by LC-MS/MS analysis; assay type: ADME, organism-based; parameters: dose 5 mg/kg, route intravenous; details: in vivo, read-out: Vdss

Cytochrome P450 2C19, sequence (P33261 whole entry): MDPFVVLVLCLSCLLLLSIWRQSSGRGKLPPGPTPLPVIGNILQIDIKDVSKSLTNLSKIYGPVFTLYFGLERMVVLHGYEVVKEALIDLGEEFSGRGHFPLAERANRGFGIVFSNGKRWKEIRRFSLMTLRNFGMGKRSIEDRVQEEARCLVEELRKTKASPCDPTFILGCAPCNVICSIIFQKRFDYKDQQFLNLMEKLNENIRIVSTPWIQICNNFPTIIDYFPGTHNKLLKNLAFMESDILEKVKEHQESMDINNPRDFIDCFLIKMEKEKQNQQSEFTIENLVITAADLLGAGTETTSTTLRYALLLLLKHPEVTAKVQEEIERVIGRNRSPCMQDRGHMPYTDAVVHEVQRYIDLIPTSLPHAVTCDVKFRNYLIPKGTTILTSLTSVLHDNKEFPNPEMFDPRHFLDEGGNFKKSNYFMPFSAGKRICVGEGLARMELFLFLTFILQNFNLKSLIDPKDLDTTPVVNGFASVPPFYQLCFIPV
Cytochrome P450 3A4, sequence (P08684 whole entry): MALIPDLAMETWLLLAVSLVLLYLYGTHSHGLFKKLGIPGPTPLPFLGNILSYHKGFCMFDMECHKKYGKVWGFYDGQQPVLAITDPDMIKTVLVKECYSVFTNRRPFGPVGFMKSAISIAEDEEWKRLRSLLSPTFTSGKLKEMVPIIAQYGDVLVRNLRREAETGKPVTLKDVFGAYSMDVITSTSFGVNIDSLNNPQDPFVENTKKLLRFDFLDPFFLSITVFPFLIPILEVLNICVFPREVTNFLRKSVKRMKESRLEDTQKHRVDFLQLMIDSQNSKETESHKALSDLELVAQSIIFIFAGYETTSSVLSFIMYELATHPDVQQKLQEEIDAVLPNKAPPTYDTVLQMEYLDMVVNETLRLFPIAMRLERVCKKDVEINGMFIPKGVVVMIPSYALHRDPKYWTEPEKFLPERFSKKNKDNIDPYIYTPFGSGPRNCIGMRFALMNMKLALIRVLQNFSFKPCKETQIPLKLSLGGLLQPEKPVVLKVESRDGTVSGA

CN1C/C=C/CCOc2cccc(c2)-c2ccnc(n2)Nc2cccc(c2)C1 [ZOTIRACICLIB]
inhibition in vivo at 75 mg/kg (Ramos [1]): 42%
IC50 (DU-145): 140 nM
fraction unbound at 4 h, 1000 ng/ml [2]: 0.006
IC50 (Ramos [3]): 33 nM
half-life at 5 µM [4]: 12 min
inhibition [5]: Active
bioavailability [6]: 24%
IC50 [7]: 56 nM
IC50 (COLO 205): 72 nM
IC50 (Cytochrome P450 3A4): > 25 µM
clearance [8]: 110 mL/min/kg
Cmax [9]: 1030 ng/mL
Papp B→A at 5 µM [10]: 27.4 ×10⁻⁶ cm/s
AUC(0-inf) [11]: 2520 ng·h/mL
IC50 (Cytochrome P450 2C19): > 25 µM
inhibition [12]: Active
AUC(0-inf) [13]: 752 ng·h/mL
Vd [14]: 23 L/kg

Source: ChEMBL document CHEMBL1944548, “Discovery of kinase spectrum selective macrocycle (16E)-14-methyl-20-oxa-5,7,14,26-tetraazatetracyclo[19.3.1.1(2,6).1(8,12)]heptacosa-1(25),2(26),3,5,8(27),9,11,16,21,23-decaene (SB1317/TG02), a potent inhibitor of cyclin dependent kinases (CDKs), Janus kinase 2 (JAK2), and fms-like tyrosine …” (J Med Chem, 2012)
